Converted amounts (≈) assume the structure as drawn.

Experimental findings from ChEMBL document CHEMBL1125826, “Synthesis and biological activity of 5-amino- and 5-hydroxyquinolones, and the overwhelming influence of the remote N1-substituent in determining the structure-activity relationship” (1991) are described below.

Common to all, as to assay type: functional
The subject of assay [1] is Staphylococcus aureus. The experiment in a line: Antibacterial activity was determined against gram positive organism, Staphylococcus aureus H228. The conditions noted are these: Staphylococcus aureus; read-out: MIC. The method in brief:
(§1)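 MIC (µg/mL) by standard microtitration against a panel of 10 Gram-positive and Gram-negative organisms; values averaged from multiple experiments.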

The test system of assay [2] is Bacteria. Kind of assay: MIC ratio measured as the mean MICs of gram-negative bacteria. The procedure, abridged: (§2)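 Geometric mean of the microtitration MICs (µg/mL) over the Gram-negative organisms, and separately over the Gram-positive organisms, of the 10-strain panel; individual MICs averaged from multiple experiments.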
A further assay deals with Enterobacter cloacae. The experiment in a line: Antibacterial activity was determined against gram negative organism, Enterobacter cloacae MA2646. The conditions noted are these: Enterobacter cloacae; read-out: MIC.
The next assay concerns Streptococcus pyogenes. Kind of assay: Antibacterial activity was determined against gram positive organism, Streptococcus pyogenes C203. The conditions noted are these: Streptococcus pyogenes; read-out: MIC. The procedure, abridged:
as §1

The subject of a further assay is Klebsiella pneumoniae. Kind of assay: Antibacterial activity was determined against gram negative organism, Klebsiella pneumoniae MGH-2. The conditions noted are these: Klebsiella pneumoniae; read-out: MIC. The procedure, abridged:
as §1

For assay [3], the target named is DNA gyrase (Escherichia coli) (UniProt P0AES6+P0AES4). Kind of assay: Minimum inhibitory concentration against Escherichia coli DNA-gyrase in supercoiling assay.
The test system of the next assay is Streptococcus pneumoniae. The experiment in a line: Antibacterial activity was determined against gram positive organism, Streptococcus pneumoniae SV-1. The conditions noted are these: Streptococcus pneumoniae; read-out: MIC. The method in brief: as §1
For another assay, the system named is Enterococcus faecalis. Kind of assay: Antibacterial activity was determined against gram positive organism, Streptococcus faecalis MGH-2. The conditions noted are these: Enterococcus faecalis; read-out: MIC. The method in brief:
as §1

Assay [4] has as its system Staphylococcus aureus. The experiment in a line: Antibacterial activity was determined against gram positive organism, Staphylococcus aureus UC76. The method in brief: as §1
The test system of the next assay is Escherichia coli. The experiment in a line: Antibacterial activity was determined against gram negative organism, Escherichia coli vogel. The conditions noted are these: Escherichia coli; read-out: MIC. The method in brief:
as §1

For assay [5], the system named is Bacteria. Kind of assay: Antibacterial activity was determined against gram negative organism, Providencia rettgeri. M1771. The conditions noted are these: Bacteria; read-out: MIC. The method in brief: as §1
For a further assay, the system named is Pseudomonas aeruginosa. Kind of assay: Antibacterial activity was determined against gram negative organism, Pseudomonas aeruginosa UI-18. The conditions noted are these: Pseudomonas aeruginosa; read-out: MIC. The method in brief: as §1
Assay [6] has as its system Bacteria. Kind of assay: MIC ratio measured as the mean MICs of gram-positive bacteria. The procedure, abridged: as §2
The mark [7] stands for this setting: Staphylococcus aureus, read-out: MIC.

Regarding `CCNCC1CCN(c2c(F)c(O)c3c(=O)c(C(=O)O)cn(CC)c3c2F)C1` (configuration not stated), the MIC was found to be 0.4 µg/mL (≈ 1.01 µM) in the assay on Staphylococcus aureus [1]; 0.4 µg/mL (≈ 1.01 µM) in the assay with Enterobacter cloacae; 0.2 µg/mL (≈ 0.506 µM) in the assay on Streptococcus pyogenes; 0.8 µg/mL (≈ 2.02 µM) with Klebsiella pneumoniae; 2.5 µg/mL (≈ 6.32 µM) in assay [3]; 0.2 µg/mL (≈ 0.506 µM) in the assay with Streptococcus pneumoniae. In addition, the MIC was 0.4 µg/mL (≈ 1.01 µM) in the assay on Enterococcus faecalis; 0.05 µg/mL (≈ 0.126 µM) in the assay on Staphylococcus aureus [4] (setting [7]); 0.4 µg/mL (≈ 1.01 µM) in the assay with Escherichia coli; 3.1 µg/mL (≈ 7.84 µM) in the assay on Bacteria [5]; 12.5 µg/mL (≈ 31.6 µM) in the assay on Pseudomonas aeruginosa. Further, the Geometric mean MIC over Gram-negative bacteria (µg/mL) in the assay on Bacteria [2] came out at 1.38. The “Geometric mean MIC over Gram-positive bacteria (µg/mL)” value in the assay with Bacteria [6] came to 0.2.
With `CC1CN(c2cc3c(cc2F)c(=O)c(C(=O)O)cn3-c2ccc(F)cc2F)CCN1` (configuration not stated) [TEMAFLOXACIN], the MIC in the assay on Staphylococcus aureus [1] came out at 0.1 µg/mL (≈ 0.24 µM); in the assay with Enterobacter cloacae it was 0.05 µg/mL (≈ 0.12 µM); in the assay on Streptococcus pyogenes, 0.1 µg/mL (≈ 0.24 µM); in the assay with Klebsiella pneumoniae, 0.1 µg/mL (≈ 0.24 µM); in assay [3] it was 0.75 µg/mL (≈ 1.8 µM); with Streptococcus pneumoniae, 0.1 µg/mL (≈ 0.24 µM). In addition, the MIC in the assay with Enterococcus faecalis was 0.2 µg/mL (≈ 0.479 µM); in the assay with Staphylococcus aureus [4] it was 0.025 µg/mL (≈ 0.0599 µM); in the assay on Escherichia coli, 0.05 µg/mL (≈ 0.12 µM); in the assay on Bacteria [5], 0.2 µg/mL (≈ 0.479 µM); in the assay on Pseudomonas aeruginosa, 1.6 µg/mL (≈ 3.83 µM). For the same compound, the Geometric mean MIC over Gram-negative bacteria (µg/mL) in the assay with Bacteria [2] was found to be 0.15. In addition, in the assay with Bacteria [6], the “Geometric mean MIC over Gram-positive bacteria (µg/mL)” value was 0.087.
Take `CCNCC1CCN(c2c(F)c(N)c3c(=O)c(C(=O)O)cn(CC)c3c2Cl)C1` (configuration not stated): the MIC was determined as 1.6 µg/mL (≈ 3.89 µM) with Staphylococcus aureus [1]; 3.1 µg/mL (≈ 7.54 µM) with Enterobacter cloacae; 6.3 µg/mL (≈ 15.3 µM) in the assay with Streptococcus pyogenes; 6.3 µg/mL (≈ 15.3 µM) with Klebsiella pneumoniae; 2.5 µg/mL (≈ 6.08 µM) in assay [3]; 1.6 µg/mL (≈ 3.89 µM) with Streptococcus pneumoniae. The MIC with Enterococcus faecalis is 1.6 µg/mL (≈ 3.89 µM); in the assay with Staphylococcus aureus [4] (setting [7]), 0.4 µg/mL (≈ 0.974 µM); in the assay with Escherichia coli it was 1.6 µg/mL (≈ 3.89 µM); with Bacteria [5] it was 12.5 µg/mL (≈ 30.4 µM); with Pseudomonas aeruginosa it was 25 µg/mL (≈ 60.8 µM). Further, the Geometric mean MIC over Gram-negative bacteria (µg/mL) in the assay on Bacteria [2] amounted to 6.28. In the assay with Bacteria [6], the “Geometric mean MIC over Gram-positive bacteria (µg/mL)” value is reported as 1.59.
Turning to `CCn1cc(C(=O)O)c(=O)c2c(O)c(F)c(N3CCNC(C)C3)c(F)c21` (configuration not stated), the MIC was 6.3 µg/mL (≈ 17.1 µM) in the assay with Staphylococcus aureus [1]; 0.4 µg/mL (≈ 1.09 µM) with Enterobacter cloacae; 12.5 µg/mL (≈ 34 µM) in the assay with Streptococcus pyogenes; 0.8 µg/mL (≈ 2.18 µM) in the assay on Klebsiella pneumoniae; 5 µg/mL (≈ 13.6 µM) in assay [3]; 12.5 µg/mL (≈ 34 µM) with Streptococcus pneumoniae. For the same compound, the MIC was 12.5 µg/mL (≈ 34 µM) in the assay with Enterococcus faecalis; 1.6 µg/mL (≈ 4.36 µM) with Staphylococcus aureus [4] (setting [7]); 0.4 µg/mL (≈ 1.09 µM) in the assay with Escherichia coli; 1.6 µg/mL (≈ 4.36 µM) in the assay with Bacteria [5]; 12.5 µg/mL (≈ 34 µM) in the assay with Pseudomonas aeruginosa.
On to `CCNCC1CCN(c2c(F)cc3c(=O)c(C(=O)O)cn(CC)c3c2Cl)C1` (configuration not stated), for which the MIC with Staphylococcus aureus [1] was 0.1 µg/mL (≈ 0.253 µM); with Enterobacter cloacae, 0.2 µg/mL (≈ 0.505 µM); in the assay on Streptococcus pyogenes it was 0.05 µg/mL (≈ 0.126 µM); with Klebsiella pneumoniae it was 0.4 µg/mL (≈ 1.01 µM); in assay [3] it was 2.5 µg/mL (≈ 6.32 µM); in the assay on Streptococcus pneumoniae, 0.05 µg/mL (≈ 0.126 µM). The MIC in the assay with Enterococcus faecalis is 0.1 µg/mL (≈ 0.253 µM); in the assay with Staphylococcus aureus [4], 0.025 µg/mL (≈ 0.0632 µM); in the assay on Escherichia coli it was 0.2 µg/mL (≈ 0.505 µM); with Bacteria [5], 0.8 µg/mL (≈ 2.02 µM); in the assay on Pseudomonas aeruginosa it was 12.5 µg/mL (≈ 31.6 µM). Besides, the Geometric mean MIC over Gram-negative bacteria (µg/mL) in the assay with Bacteria [2] was 0.69. For the same compound, the “Geometric mean MIC over Gram-positive bacteria (µg/mL)” value in the assay with Bacteria [6] is 0.057.
Consider `CCn1cc(C(=O)O)c(=O)c2cc(F)c(N3CC(C)NC(C)C3)c(Cl)c21` (configuration not stated), for which the MIC in the assay with Staphylococcus aureus [1] was 3.1 µg/mL (≈ 8.12 µM); with Enterobacter cloacae it was 3.1 µg/mL (≈ 8.12 µM); in the assay on Streptococcus pyogenes, 12.5 µg/mL (≈ 32.7 µM); in the assay on Klebsiella pneumoniae it was 3.1 µg/mL (≈ 8.12 µM); in [3], 5 µg/mL (≈ 13.1 µM); in the assay on Streptococcus pneumoniae, 12.5 µg/mL (≈ 32.7 µM). In addition, the MIC amounted to 12.5 µg/mL (≈ 32.7 µM) in the assay with Enterococcus faecalis; 1.6 µg/mL (≈ 4.19 µM) in the assay with Staphylococcus aureus [4]; 1.6 µg/mL (≈ 4.19 µM) in the assay with Escherichia coli; 6.3 µg/mL (≈ 16.5 µM) in the assay on Bacteria [5]; 12.5 µg/mL (≈ 32.7 µM) in the assay on Pseudomonas aeruginosa. Further, the Geometric mean MIC over Gram-negative bacteria (µg/mL) with Bacteria [2] was 4.14. Moreover, the “Geometric mean MIC over Gram-positive bacteria (µg/mL)” value in the assay with Bacteria [6] is recorded as 6.27.
Consider `CCn1cc(C(=O)O)c(=O)c2c(N)c(F)c(N3CCNC(C)C3)c(F)c21` (configuration not stated), for which the MIC came to 1.6 µg/mL (≈ 4.37 µM) with Staphylococcus aureus [1]; 0.2 µg/mL (≈ 0.546 µM) with Enterobacter cloacae; 6.3 µg/mL (≈ 17.2 µM) with Streptococcus pyogenes; 0.4 µg/mL (≈ 1.09 µM) in the assay on Klebsiella pneumoniae; 7.5 µg/mL (≈ 20.5 µM) in [3]; 3.1 µg/mL (≈ 8.46 µM) in the assay on Streptococcus pneumoniae. Further, the MIC in the assay with Enterococcus faecalis came out at 3.1 µg/mL (≈ 8.46 µM); in the assay with Staphylococcus aureus [4] (setting [7]), 0.4 µg/mL (≈ 1.09 µM); in the assay on Escherichia coli, 0.2 µg/mL (≈ 0.546 µM); in the assay with Bacteria [5], 1.6 µg/mL (≈ 4.37 µM); in the assay with Pseudomonas aeruginosa it was 3.1 µg/mL (≈ 8.46 µM). The Geometric mean MIC over Gram-negative bacteria (µg/mL) with Bacteria [2] worked out at 0.6. Also, in the assay on Bacteria [6], the “Geometric mean MIC over Gram-positive bacteria (µg/mL)” value is reported as 2.07.
Turning to `CCn1cc(C(=O)O)c(=O)c2cc(F)c(N3CCNC(C)C3)c(Cl)c21` (configuration not stated), the MIC turned out to be 1.6 µg/mL (≈ 4.35 µM) in the assay on Staphylococcus aureus [1]; 0.2 µg/mL (≈ 0.544 µM) in the assay on Enterobacter cloacae; 3.1 µg/mL (≈ 8.43 µM) in the assay with Streptococcus pyogenes; 0.4 µg/mL (≈ 1.09 µM) in the assay with Klebsiella pneumoniae; 5 µg/mL (≈ 13.6 µM) in [3]; 3.1 µg/mL (≈ 8.43 µM) in the assay with Streptococcus pneumoniae. For the same compound, the MIC turned out to be 3.1 µg/mL (≈ 8.43 µM) in the assay with Enterococcus faecalis; 0.4 µg/mL (≈ 1.09 µM) in the assay on Staphylococcus aureus [4]; 0.2 µg/mL (≈ 0.544 µM) in the assay with Escherichia coli; 0.8 µg/mL (≈ 2.18 µM) with Bacteria [5]; 6.3 µg/mL (≈ 17.1 µM) in the assay on Pseudomonas aeruginosa. The Geometric mean MIC over Gram-negative bacteria (µg/mL) in the assay on Bacteria [2] was found to be 0.6. Also, the “Geometric mean MIC over Gram-positive bacteria (µg/mL)” value with Bacteria [6] was determined as 1.8.
